Measurements as given in ChEMBL document CHEMBL1799966, “Synthesis and anticancer activity of oxindole derived imidazo[1,5-a]pyrazines” (Eur J Med Chem, 2011).
Calls of active or inactive are those of the source. The calls are words filed in the database; no cut-off is given here.

Legend:
MCF7 = experiment: Cytotoxicity against human MCF7 cells; format: functional
Method in brief: (§1)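 NCI 60-cell panel second-stage testing by NCI standard procedures. Compound was dissolved in DMSO and tested at five 10-fold dilutions: 10^-4, 10^-5, 10^-6, 10^-7 and 10^-8 M.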

A549 [1] = experiment: Induction of apoptosis in human A549 cells assessed as pre-necrotic cells at 6.5 uM after 48 hrs using Annexin V-FITC and PI staining by flow cytometry (reference value: 0.5 %); format: functional
A549 [2] = experiment: Induction of cell cycle arrest in human A549 cells assessed as accumulation at S phase at 6.5 uM after 24 hrs by propidium iodide staining-based FACS analysis (reference value: 19.21 %); format: functional
Method in brief: (§2)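 A549 cells (1 × 10^6) in six-well plates received 6.5 µM (final) for 24 h or 48 h. Floating and adherent cells were fixed in 70% ethanol, washed in PBS, then stained for 20 min with 50 µg/mL propidium iodide in hypotonic citrate/Triton X-100 buffer with DNase-free RNase A. Cells were analysed by FACS.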

NCI/ADR-RES = experiment: Cytotoxicity against human NCI/ADR-RES cells; format: functional; method in brief: as §1
UACC-257 = experiment: Cytotoxicity against human UACC257 cells; format: functional
Method in brief: (§3)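 NCI 60-cell-line panel protocol. Primary screen used a single 10^-5 M concentration with 48 h incubation, and percent growth was read against untreated cells by sulforhodamine B protein staining. The five-dose follow-up used a DMSO solution at five 10-fold dilutions from 10^-4 to 10^-8 M.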

DU-145 = experiment: Cytotoxicity against human DU145 cells; format: functional; method in brief: as §1
SF-539 = experiment: Cytotoxicity against human SF539 cells; format: functional; method in brief: as §1
SK-OV-3 = experiment: Cytotoxicity against human SKOV3 cells; format: functional; method in brief: as §3
SNB-75 [3] = experiment: Anticancer activity against human SNB75 cells assessed as mean cell growth at 10^-5 M after 48 hrs by SRB assay; format: functional
Method in brief: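 NCI-60 primary screen run to the US NCI protocol. Compound added at a single concentration of 10^-5 M and cultures incubated 48 h. The end point was sulforhodamine B (SRB) protein staining, reported as percent growth of treated cells relative to untreated control cells.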

A549 [4] = experiment: Induction of cell cycle arrest in human A549 cells assessed as accumulation at G0/G1 phase at 6.5 uM after 48 hrs by propidium iodide staining-based FACS analysis (reference value: 56.26 %); format: functional; method in brief: as §2
BT-549 = experiment: Cytotoxicity against human BT549 cells; format: functional; method in brief: as §1
HCT-116 = experiment: Cytotoxicity against human HCT116 cells; format: functional; method in brief: as §1
SR = experiment: Cytotoxicity against human SR cells; format: functional; method in brief: as §3
SNB-75 [5] = experiment: Cytotoxicity against human SNB75 cells; format: functional; method in brief: as §3
A549 [6] = experiment: Induction of apoptosis in human A549 cells assessed as cytoplasmic condensation at 6.5 uM after 24 to 48 hrs by Hoechst 33342 staining; format: functional, cell-based
Method in brief: (§4)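 A549 cells were grown 24 h on coverslips at 10,000 cells, then exposed to 6.5 µM for 24 h and 48 h, with 0.001% DMSO vehicle controls. Hoechst 33342 (0.5 µg/mL) with 4% paraformaldehyde was applied for 30 min at 37 °C. Random fields were examined by fluorescence microscopy, scoring relative fluorescence and nuclear fragmentation.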

NCI-H23 = experiment: Cytotoxicity against human NCI-H23 cells; format: functional; method in brief: as §1
K562 = experiment: Cytotoxicity against human K562 cells; format: functional; method in brief: as §1
LOX IMVI = experiment: Cytotoxicity against human LOXIMVI cells; format: functional; method in brief: as §1
A549 [7] = experiment: Induction of apoptosis in human A549 cells assessed as late apoptotic cells at 6.5 uM after 48 hrs using Annexin V-FITC and PI staining by flow cytometry (reference value: 85.7 %); format: functional
NCI-H226 = experiment: Cytotoxicity against human NCI-H226 cells; format: functional; method in brief: as §1
EKVX = experiment: Cytotoxicity against human EKVX cells; format: functional; method in brief: as §1
MDA-MB-231 = experiment: Cytotoxicity against human MDA-MB-231 cells; format: functional; method in brief: as §1
OVCAR-4 = experiment: Cytotoxicity against human OVCAR4 cells; format: functional; method in brief: as §1
NCI-H522 = experiment: Cytotoxicity against human NCI-H522 cells; format: functional; method in brief: as §1
UACC-62 = experiment: Cytotoxicity against human UACC62 cells; format: functional; method in brief: as §3
MDA-MB-435 = experiment: Cytotoxicity against human MDA-MB-435 cells; format: functional; method in brief: as §1
COLO 205 = experiment: Cytotoxicity against human COLO205 cells; format: functional; method in brief: as §1
A549 [8] = experiment: Induction of cell cycle arrest in human A549 cells assessed as accumulation at S phase at 6.5 uM after 48 hrs by propidium iodide staining-based FACS analysis (reference value: 19.21 %); format: functional; method in brief: as §2
SF-268 = experiment: Cytotoxicity against human SF268 cells; format: functional; method in brief: as §1
SF-295 = experiment: Cytotoxicity against human SF295 cells; format: functional; method in brief: as §1
UO-31 = experiment: Cytotoxicity against human UO31 cells; format: functional; method in brief: as §3
786-0 = experiment: Cytotoxicity against human 786-0 cells; format: functional; method in brief: as §1
SK-MEL-5 = experiment: Cytotoxicity against human SK-MEL-5 cells; format: functional; method in brief: as §3
A549 [9] = experiment: Induction of apoptosis in human A549 cells assessed as apoptotic bodies formation at 6.5 uM after 24 to 48 hrs by Hoechst 33342 staining; format: functional, cell-based; method in brief: as §4
SK-MEL-2 = experiment: Cytotoxicity against human SK-MEL-2 cells; format: functional; method in brief: as §1
A549 [10] = experiment: Induction of apoptosis in human A549 cells assessed as late apoptotic cells at 6.5 uM after 24 hrs using Annexin V-FITC and PI staining by flow cytometry (reference value: 85.7 %); format: functional
NCI-H460 = experiment: Cytotoxicity against human NCI-H460 cells; format: functional; method in brief: as §1
HOP-62 = experiment: Cytotoxicity against human HOP62 cells; format: functional; method in brief: as §1
NCI-H322M = experiment: Cytotoxicity against human NCI-H322M cells; format: functional; method in brief: as §1
TK-10 = experiment: Cytotoxicity against human TK10 cells; format: functional; method in brief: as §3
MDA-MB-468 = experiment: Cytotoxicity against human MDA-MB-468 cells; format: functional; method in brief: as §1
ACHN = experiment: Cytotoxicity against human ACHN cells; format: functional; method in brief: as §1
Malme-3M = experiment: Cytotoxicity against human MALME-3M cells; format: functional; method in brief: as §1
HCT-15 = experiment: Cytotoxicity against human HCT15 cells; format: functional; method in brief: as §1
SW-620 = experiment: Cytotoxicity against human SW620 cells; format: functional; method in brief: as §3
IGROV-1 = experiment: Cytotoxicity against human IGROV1 cells; format: functional; method in brief: as §1
A549 [11] = experiment: Cytotoxicity against human A549 cells; format: functional
HEK293 = experiment: Cytotoxicity against human HEK293 cells after 48 hrs by MTT assay; format: cell-based; conditions: hek293, 48 h
Method in brief: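 HEK-293 cells were seeded at 1 × 10^4 cells/well in DMEM with 10% FBS and held 24 h at 37 °C under CO2. Compound diluted in culture medium was added for 48 h. MTT (5 mg/mL stock) was then added for 4 h, formazan dissolved in DMSO, and absorbance read at 540 nm.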

T47D = experiment: Cytotoxicity against human T47D cells; format: functional; method in brief: as §3
RXF 393 = experiment: Cytotoxicity against human RXF393 cells; format: functional; method in brief: as §1
M14 = experiment: Cytotoxicity against human M14 cells; format: functional; method in brief: as §1

In the case of `O=C1Nc2ccccc2/C1=C\c1nc(-c2ccccc2F)n2ccccc12`, the GI50 (MCF7) was 2.1 µM, the Activity (A549 [1]) was 0.9% and the Activity (A549 [2]) was 13.51%. The GI50 (NCI/ADR-RES) was 3.36 µM, the GI50 (UACC-257) was 5.2 µM and the GI50 (DU-145) was 3.26 µM. For the same compound, the GI50 (SF-539) was 3.1 µM, the GI50 (SK-OV-3) was 3.46 µM and the Activity (SNB-75 [3]) was 18.49%. For the same compound, the Activity (A549 [4]) was 75.85%, the GI50 (BT-549) was 3.36 µM and the GI50 (HCT-116) was 1.97 µM. For the same compound, the GI50 (SR) was 11 µM, the GI50 (SNB-75 [5]) was 1.79 µM and the Activity (A549 [6]) was “Active”. The GI50 (NCI-H23) was 4.55 µM, the GI50 (K562) was 6.35 µM and the GI50 (LOX IMVI) was 4.15 µM. For the same compound, the Activity (A549 [7]) was 3.4%, the GI50 (NCI-H226) was 4.78 µM and the GI50 (EKVX) was 10.6 µM. The GI50 (MDA-MB-231) was 2.27 µM, the GI50 (OVCAR-4) was 1.81 µM and the GI50 (NCI-H522) was 2.18 µM. For the same compound, the GI50 (UACC-62) was 6.32 µM, the GI50 (MDA-MB-435) was 3.95 µM and the GI50 (COLO 205) was 4.08 µM. It also gave an Activity (A549 [8]) of 5.74%, a GI50 (SF-268) of 4.65 µM and a GI50 (SF-295) of 3.65 µM. The GI50 (UO-31) was 2.12 µM, the GI50 (786-0) was 3.44 µM and the GI50 (SK-MEL-5) was 2.8 µM. The Activity (A549 [9]) was “Active”, the GI50 (SK-MEL-2) was 6.81 µM and the Activity (A549 [10]) was 7.2%. The GI50 (NCI-H460) was 2.17 µM, the GI50 (HOP-62) was 2.37 µM and the GI50 (NCI-H322M) was 4.16 µM. The GI50 (TK-10) was 4.05 µM, the GI50 (MDA-MB-468) was 1.54 µM and the GI50 (ACHN) was 3.3 µM. For the same compound, the GI50 (Malme-3M) was 3.07 µM, the GI50 (HCT-15) was 13 µM and the GI50 (SW-620) was 3.97 µM. The GI50 (IGROV-1) was 2.04 µM, the GI50 (A549 [11]) was 3.46 µM and the Activity (HEK293) was “Non-toxic”. The GI50 (T47D) was 2.36 µM, the GI50 (RXF 393) was 3.41 µM and the GI50 (M14) was 5.65 µM.
